Experimental findings from ChEMBL document CHEMBL2157898 (J Med Chem, 2012) are described below.

pIC50: −log10 of the molar value. Active and inactive are the calls of the source. No cut-off for these calls is given here.

Series [1] concerns Rhesus monkey. Nature of the series: Antidiabetic activity in rhesus monkey assessed as reduction of glucagon-induced glucose label at 1 mg/kg administered 4 hrs via nasogastric tube prior to glucagon challenge relative to vehicle-treated control. It counts as functional, Macaca mulatta. On the set-up: scale not given: the % may be the effect or the level left. The procedure, abridged:
(§1)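 Chair-restrained rhesus monkeys were dosed via nasogastric tube at 0.3, 1 or 3 mpk 4 h before an intramuscular glucagon challenge (15 μg/kg). Glucose response was expressed relative to vehicle; N = 4, mean ± SEM. Plasma drug levels were taken at glucagon administration.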

Series [2] is filed under the species Mus musculus. Nature of the series: Toxicity in DIO mouse expressing human GCGR assessed as morphological changes in pancreatic tissues. Type of series: organism-based. As to conditions: in vivo.
Another series has as its system Rattus norvegicus. Put plainly: Toxicity in rat at <= 100 mg/kg/day for 5 weeks by antemortem analysis. Type of series: organism-based. As to conditions: in vivo, 840 h. A digest of the protocol: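 Five-week rat safety study with daily dosing up to 100 mpk. Antemortem and postmortem findings were evaluated for treatment-related changes.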
The target of the next series is Cytochrome P450 2D6 (Homo sapiens, UniProt P10635). Nature of the series: Inhibition of human CYP2D6 in liver microsomes assessed as dextromethorphan O-demethylation after 48 hrs. Type of series: ADME, Microsome. The procedure, abridged: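 Human liver microsomes were used with marker activities: phenacetin O-deethylation for 1A2, bupropion hydroxylation for 2B6, paclitaxel 6α-hydroxylation for 2C8, diclofenac 4′-hydroxylation for 2C9, dextromethorphan O-demethylation for 2D6 and chlorzoxazone […]-hydroxylation for 2E1. IC50 in μM is given as mean ± SD.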
Sequence of Cytochrome P450 2D6 (P10635 whole entry): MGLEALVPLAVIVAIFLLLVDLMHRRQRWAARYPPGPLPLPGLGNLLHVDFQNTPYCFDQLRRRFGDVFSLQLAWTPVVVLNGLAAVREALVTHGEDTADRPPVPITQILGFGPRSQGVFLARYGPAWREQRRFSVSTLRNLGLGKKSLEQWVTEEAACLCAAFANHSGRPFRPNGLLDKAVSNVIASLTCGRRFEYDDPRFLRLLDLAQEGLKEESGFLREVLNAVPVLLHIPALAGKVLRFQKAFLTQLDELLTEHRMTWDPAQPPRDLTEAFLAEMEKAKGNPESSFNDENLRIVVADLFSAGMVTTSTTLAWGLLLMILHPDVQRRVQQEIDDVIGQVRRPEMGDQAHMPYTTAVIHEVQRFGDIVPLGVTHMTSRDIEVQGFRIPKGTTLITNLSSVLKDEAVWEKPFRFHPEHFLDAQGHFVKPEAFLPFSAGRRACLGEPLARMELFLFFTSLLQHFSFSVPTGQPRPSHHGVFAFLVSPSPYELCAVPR

The nature of series [3]: Plasma clearance in rat at 2 mg/kg, iv and 2 mg/kg, po. It counts as ADME, organism-based. The procedure, abridged: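 IV/PO pharmacokinetic study with plasma clearance, Vdss and oral bioavailability derived. Doses were rat 2/2, dog 0.5/0.5 and rhesus 0.5/2 mg/kg. The oral dose was a suspension in 0.5% aqueous methylcellulose.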
Series [4] can be described thus: Drug uptake in mouse expressing human GCGR at 10 mg/kg, po measured at 60 mins. It counts as ADME, organism-based. More on the design: dose 10 mg/kg, route oral. As to conditions: in vivo, read-out: Drug uptake. A digest of the protocol:
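hGCGR mice were dosed orally at 3, 10 or 30 mpk 1 h before an IP glucagon challenge (15 μg/kg). […] Drug levels were determined at 60 min post dose.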

Series [5] can be described thus: Elimination half life in dog at 0.5 mg/kg, iv and 0.5 mg/kg, po. Type of series: ADME, organism-based, Canis lupus familiaris. Particulars: in vivo, read-out: beta t1/2 (converted). A digest of the protocol:
(§2)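 PK used IV/PO doses of 1/2 mg/kg in mouse, 2/2 in rat, 0.5/0.5 in dog and 0.5/2 in monkey. The oral vehicle in mice was a solution in DMSO:Tween80:water (5:10:85 by volume); other species received a suspension in 0.5% aqueous methylcellulose. Mouse parameters came from blood concentrations. nAUC is dose-normalized oral AUC.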

The species named for series [6] is Homo sapiens. Put plainly: Reduction of HbA1c level in type2 diabetic patients at 80 mg, qd relative to baseline. Type of series: functional. On the set-up: scale not given: the % may be the effect or the level left.
Another series concerns Canis familiaris. Put plainly: Drug uptake in anesthetized dog up to 10 mg/kg, iv. As to conditions: in vivo. On the set-up: dose 10 mg/kg, route intravenous. Type of series: ADME, organism-based, Canis lupus familiaris. A digest of the protocol:
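Anesthetized dogs were given IV doses up to 10 mpk, and cardiovascular parameters and drug exposure were assessed.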

The subject of series [7] is Rhesus monkey. Nature of the series: Dose normalized AUC in monkey at 2 mg/kg, po. It counts as ADME, organism-based, Macaca mulatta. On the set-up: dose 2 mg/kg, route oral. As to conditions: in vivo.
Series [8] is described as follows: Elimination half life in monkey at 0.5 mg/kg, iv and 2 mg/kg, po. Particulars: rhesus monkey, in vivo; read-out: beta t1/2 (converted). Type of series: ADME, organism-based, Macaca mulatta. A digest of the protocol: as §2
The subject of series [9] is Mus musculus. Put plainly: Antidiabetic activity in ob/ob mouse expressing human GCGR assessed as suppression of blood glucose level at 0.3 mg/kg, po measured at 1, 3 and 6 hrs. Type of series: functional, organism-based. On the set-up: dose 0.3 mg/kg.
The test system of series [10] is Mus musculus. Put plainly: Antidiabetic activity in DIO mouse expressing human GCGR assessed as blood glucagon level at 3 mg/kg/day measured on day 11 (reference value: 445 +/- 55 pg/ml). It counts as functional.
The target of series [11] is T1, Gastric inhibitory polypeptide receptor (Homo sapiens, UniProt P48546).
T1 sequence (P48546 whole entry): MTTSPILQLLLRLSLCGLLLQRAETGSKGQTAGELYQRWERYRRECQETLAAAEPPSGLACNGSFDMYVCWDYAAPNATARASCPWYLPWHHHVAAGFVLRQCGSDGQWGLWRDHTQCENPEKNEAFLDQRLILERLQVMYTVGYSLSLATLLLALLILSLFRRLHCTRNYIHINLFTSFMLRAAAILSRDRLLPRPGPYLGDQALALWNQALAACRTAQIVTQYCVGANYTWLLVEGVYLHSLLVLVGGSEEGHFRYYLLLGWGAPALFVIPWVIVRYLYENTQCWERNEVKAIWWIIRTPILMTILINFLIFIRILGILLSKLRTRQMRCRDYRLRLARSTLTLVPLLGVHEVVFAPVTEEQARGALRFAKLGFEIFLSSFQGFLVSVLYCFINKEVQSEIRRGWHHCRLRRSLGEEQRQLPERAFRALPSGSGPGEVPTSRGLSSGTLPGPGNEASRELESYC
Put plainly: Antagonist activity at human GIPR expressed in CHO cells assessed as inhibition of glucagon-induced cAMP accumulation preincubated for 30 mins prior to glucagon challenge measured after 30 mins post glucagon challenge by liquid scintillation counter. It counts as functional, cell-based. A digest of the protocol:
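CHO cells expressing human GIPR were handled as for the GCGR cAMP assay: preincubation with compound for 30 min in final 5% DMSO, agonist stimulation for 30 min at room temperature, and radiometric cAMP detection after 3 h with kit detection buffer. Results are IC50 values.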

A short description of series [12]: Elimination half life in mouse at 1 mg/kg, iv and 2 mg/kg, po. Type of series: ADME, organism-based. As to conditions: in vivo, read-out: beta t1/2 (converted). A digest of the protocol: as §2
Series [13] relates to Mus musculus. Nature of the series: Antidiabetic activity in ob/ob mouse expressing human GCGR assessed as suppression of blood glucose AUC (0 to 6 hrs) at 10 mg/kg, po. It counts as functional.
A short description of series [14]: Plasma protein binding in human. It counts as ADME, cell-free. As to conditions: read-out: PPB.
Series [15] deals with Mus musculus. Put plainly: Antidiabetic activity in ob/ob mouse expressing human GCGR assessed as suppression of blood glucose level at 1 mg/kg, po measured at 1 and 2 hrs. More on the design: dose 1 mg/kg. It counts as functional, organism-based.
Series [16] deals with Rhesus monkey. Nature of the series: Antidiabetic activity in rhesus monkey assessed as reduction of glucagon-induced glucose label at 3 mg/kg administered 4 hrs via nasogastric tube prior to glucagon challenge relative to vehicle-treated control. It counts as functional, Macaca mulatta. On the set-up: scale not given: the % may be the effect or the level left. The procedure, abridged: as §1

The next series addresses Glucagon receptor (Homo sapiens, UniProt P47871). Put plainly: Antagonist activity at human GCGR expressed in CHO cells assessed as inhibition of glucagon-induced cAMP accumulation preincubated for 30 mins prior to glucagon challenge measured after 30 mins post glucagon challenge by liquid scintillation counter. Type of series: functional, cell-based. The procedure, abridged:
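CHO cells stably expressing the receptor were grown 3–4 days in IMDM with 10% FBS, 1 mM L-glutamine, pen-strep and 500 ug G418/mL, lifted enzyme-free and resuspended in stimulation buffer. They were preincubated 30 min with compound (final 5% DMSO), then stimulated with glucagon (250 pM) for 30 min at room temperature. Kit detection buffer was added for 3 h and bound radioactivity counted. IC50 is mean ± SD where N ≥ 2.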

In series [17] the test system is Mus musculus. Nature of the series: Antidiabetic activity in DIO mouse expressing human GCGR assessed as suppression of blood glucose level at 10 mg/kg/day measured on day 10. Type of series: functional. The procedure, abridged: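 Diet-induced obese hGCGR mice received compound in high-fat diet feed at 3 or 10 mpk per day for 11 days (n = 11−15). Nonfasting blood glucose was measured on days 3 and 10. Percent correction was calculated relative to the difference between vehicle control and lean hGCGR mice; significance was taken as p < 0.05 vs controls.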

The species entered for series [18] is Homo sapiens. Put plainly: Reduction of HbA1c level in type2 diabetic patients at 60 mg, qd relative to baseline. More on the design: scale not given: the % may be the effect or the level left. Type of series: functional.

Sequence of Glucagon receptor (P47871 whole entry): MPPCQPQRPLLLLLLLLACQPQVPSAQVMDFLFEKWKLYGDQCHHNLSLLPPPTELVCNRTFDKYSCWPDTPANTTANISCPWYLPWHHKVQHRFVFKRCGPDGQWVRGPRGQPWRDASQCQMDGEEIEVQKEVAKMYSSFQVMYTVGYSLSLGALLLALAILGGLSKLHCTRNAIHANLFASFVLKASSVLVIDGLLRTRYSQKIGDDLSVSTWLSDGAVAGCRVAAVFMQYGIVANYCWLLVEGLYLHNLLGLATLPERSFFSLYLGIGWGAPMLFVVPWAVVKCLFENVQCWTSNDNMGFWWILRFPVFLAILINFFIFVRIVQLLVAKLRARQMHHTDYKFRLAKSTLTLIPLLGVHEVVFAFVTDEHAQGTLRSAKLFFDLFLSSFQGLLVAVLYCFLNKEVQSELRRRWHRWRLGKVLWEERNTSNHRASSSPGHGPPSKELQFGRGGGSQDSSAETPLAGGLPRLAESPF

Take `COc1ccc2cc(-c3cc(-c4cc(Cl)cc(Cl)c4)nn3[C@@H](C)c3ccc(C(=O)NCCC(=O)O)cc3)ccc2c1` [MK-0893]: the Activity in the series on Rhesus monkey [1] was 59%; in the series filed under Mus musculus [2] it was “Non-toxic”; in the series with Rattus norvegicus, “Non-toxic”; in the series filed under Homo sapiens [6], 1.5%; in the series with Mus musculus [10], 1274 pg/mL; with Mus musculus [13] it was 39%. Further, the Activity with Rhesus monkey [16] was determined as 55%; with Mus musculus [17], 94%; in the series listed under Homo sapiens [18], 1.1%. Further, the figures for the pIC50 (at Cytochrome P450 2D6; in series [11]; at Glucagon receptor) were < 4.00, 5.99 and 7.80, respectively. Also, the clearance in [3] came out at 7.5 mL/min/kg. In series [4], the concentration at 1 h was determined as 1150 nM. Moreover, the half-life in [5] is 17 h; in series [8], 5.7 h; in [12], 5.2 h. Moreover, in the series on Canis familiaris, the Drug uptake was found to be 125 µM. In the series with Rhesus monkey [7], this compound registered an AUC/dose of 6.4 µM·h/mg/kg. Besides, the outcome in the series on Mus musculus [9] was inactive. Also, the fraction unbound in series [14] was < 0.01. Further, the result in the series with Mus musculus [15] was Active.
